Test results as given in ChEMBL document CHEMBL1268848, “Selenium-containing analogs of SAHA induce cytotoxicity in lung cancer cells” (Bioorg Med Chem Lett, 2010).
The source made the active and inactive calls. The calls are words filed in the database; no cut-off is given here.

Assays:
[1] = system: A549; assay: Cytotoxicity against human A549 cells by SRB assay; type: functional, cell-based
[2] = system: NCI-H1299; assay: Cytotoxicity against human NCI-H1299 by SRB assay; type: functional, cell-based
[3] = system: NCI-H460; assay: Cytotoxicity against human NCI-H460 by SRB assay; type: functional, cell-based
[4] = system: A549; assay: Induction of autophagy in human A549 cells assessed as increase in LC3II after 24 hrs relative to control; type: functional, cell-based
In short: (§1)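 A549 cells given 5 μM compound, with DMSO-treated controls, and harvested at times from 0 to 24 h. Lysis buffer: 20 mM Tris pH 7.4, 150 mM NaCl, 1 mM EDTA/EGTA, 1% Triton X-100, NaF, Na3VO4 and protease inhibitors, 10 min at 4°C. 10 μg protein run on SDS-PAGE and immunoblotted for LC3B, with actin as loading reference.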

[5] = system: NCI-H23; assay: Cytotoxicity against human NCI-H23 by SRB assay; type: functional, cell-based
[6] = biological target: RAC-alpha serine/threonine-protein kinase (Homo sapiens) (UniProt P31749); assay: Inhibition of AKT phosphorylation in human A549 at 5 uM after 24 hrs by Western blot analysis; type: functional
In short: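 A549 cells treated 24 h with 5 μM compound, with DMSO controls. Lysed in Tris pH 7.4/NaCl/EDTA/EGTA/1% Triton X-100 buffer containing NaF, Na3VO4 and protease inhibitors, 10 min at 4°C, then cleared at 14,000 xg. 10 μg protein by BCA run on SDS-PAGE and blotted to PVDF. Probed with anti-pAKT and compared with pan-AKT.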

[7] = organism: Homo sapiens; details: at 5 µM
[8] = system: NCI-H226; assay: Cytotoxicity against human NCI-H226 by SRB assay; type: functional, cell-based
[9] = system: A549; assay: Induction of autophagy in human A549 cells assessed as increase in LC3II after 3 hrs relative to control; type: functional, cell-based; in short: as §1
[10] = system: NCI-H522; assay: Cytotoxicity against human NCI-H522 by SRB assay; type: functional, cell-based
In short: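 SRB cytotoxicity assay after 24 h drug exposure. Cells grown in DMEM with 10% FBS and penicillin/streptomycin at 37 °C under 5% CO2. Compounds taken from 10 mM DMSO stocks and diluted in medium over 0.1–50 μM, final DMSO 0.2%, with DMSO-only controls. IC50 obtained by non-linear regression of dose-response curves.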

[11] = Cytotoxicity against human H441 by SRB assay; type: functional; details: NCI-H441
[12] = system: NCI-H2126; assay: Cytotoxicity against human NCI-H2126 by SRB assay; type: functional, cell-based

Chain of RAC-alpha serine/threonine-protein kinase (Homo sapiens) (P31749 whole entry): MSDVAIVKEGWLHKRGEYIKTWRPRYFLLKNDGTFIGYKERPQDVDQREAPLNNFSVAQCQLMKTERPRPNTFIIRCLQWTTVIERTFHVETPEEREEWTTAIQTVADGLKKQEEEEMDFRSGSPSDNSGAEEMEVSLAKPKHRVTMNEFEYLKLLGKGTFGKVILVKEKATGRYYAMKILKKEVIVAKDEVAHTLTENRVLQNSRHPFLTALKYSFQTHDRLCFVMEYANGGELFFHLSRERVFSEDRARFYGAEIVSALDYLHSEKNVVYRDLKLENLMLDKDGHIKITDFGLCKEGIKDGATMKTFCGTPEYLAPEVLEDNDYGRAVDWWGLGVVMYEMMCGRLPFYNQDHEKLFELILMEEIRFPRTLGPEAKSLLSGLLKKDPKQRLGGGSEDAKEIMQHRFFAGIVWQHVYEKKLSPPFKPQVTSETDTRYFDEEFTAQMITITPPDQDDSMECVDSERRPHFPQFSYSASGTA

| inhibition [6] | Compound | IC50 [1] [nM] | IC50 [2] [nM] | IC50 [3] [nM] | Activity [4] | IC50 [5] [nM] | inhibition [7] | IC50 [8] [nM] | Activity [9] | IC50 [10] [nM] | IC50 [11] [nM] | IC50 [12] [nM] |
| --- | --- | --- | --- | --- | --- | --- | --- | --- | --- | --- | --- | --- |
| inactive | O=C(CCCCCCC(=O)Nc1ccccc1)NO [VORINOSTAT] | – | – | – | – | – | – | – | inactive | 832 | – | – |
| Active | O=C(CCCCC[Se][Se]CCCCCC(=O)Nc1ccccc1)Nc1ccccc1 | 370 | 438 | 2130 | Active | 279 | Active | 1730 | Active | 188 | 92 | 1090 |

| Compound | inhibition [6] | IC50 [1] [nM] | IC50 [2] [nM] | IC50 [3] [nM] | Activity [4] | IC50 [5] [nM] | inhibition [7] | IC50 [8] [nM] | Activity [9] | IC50 [10] [nM] | IC50 [11] [nM] | IC50 [12] [nM] |
| --- | --- | --- | --- | --- | --- | --- | --- | --- | --- | --- | --- | --- |
| N#C[Se]CCCCCC(=O)Nc1ccccc1 | Active | 653 | 923 | 1460 | Active | 271 | Active | 1050 | Active | 779 | 449 | 928 |
